Test results taken from ChEMBL document CHEMBL3745692, “Novel iodoacetamido benzoheterocyclic derivatives with potent antileukemic activity are inhibitors of STAT5 phosphorylation” (Eur J Med Chem, 2016).

Legend:
K562 [1] = experiment: Cell cycle arrest in human K562 cells assessed as accumulation at G1 phase at 0.75 uM for 24 hrs by propidium iodide staining based flow cytometry (reference value: 39.27%); format: functional
How it was run: (§1)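 K562 cells were exposed to compound for 24 h. They were then washed in ice-cold PBS and resuspended at 1×10^6/mL in a hypotonic solution of propidium iodide 50 µg/mL in 0.1% sodium citrate with 0.03% NP-40. After 30 min, DNA content was read by flow cytometry as single-parameter histograms and cell cycle phase distribution (%) was modelled.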

K562 [2] = experiment: Induction of apoptosis in human K562 cells after 48 hrs by annexinV and propidium iodide staining based flow cytometry; format: functional, cell-based; settings: K562, 48 h
How it was run: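 After 48 h drug exposure, 1×10^6 cells were washed in PBS and spun at 200×g for 5 min. They were stained with FITC-annexin V plus propidium iodide for 15 min at 20 °C and annexin V-positive cells counted by flow cytometry. Apoptosis was also scored morphologically with acridine orange/ethidium bromide, counting at least 300 cells. AC50 is the concentration inducing apoptosis in 50% of cells; mean ± SE from two to three experiments.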

K562 [3] = experiment: Antiproliferative activity against human K562 cells after 48 hrs by trypan blue dye exclusion assay; format: functional, cell-based; settings: K562, 48 h
K562 [4] = experiment: Cell cycle arrest in human K562 cells assessed as accumulation at S-phase at 0.75 uM for 24 hrs by propidium iodide staining based flow cytometry (reference value: 47.84%); format: functional; how it was run: as §1
K562 [5] = experiment: Cell cycle arrest in human K562 cells assessed as accumulation at G2M-phase at 0.75 uM for 24 hrs by propidium iodide staining based flow cytometry (reference value: 12.89%); format: functional; how it was run: as §1
[6] = target: T1, Signal transducer and activator of transcription 5A (Homo sapiens) (UniProt P42229); experiment: Inhibition of STAT5 phosphorylation in human K562 cells at 0.75 uM after 24 hrs by flow cytometry (reference value: 315.56); format: cell-based
T1 sequence (whole entry): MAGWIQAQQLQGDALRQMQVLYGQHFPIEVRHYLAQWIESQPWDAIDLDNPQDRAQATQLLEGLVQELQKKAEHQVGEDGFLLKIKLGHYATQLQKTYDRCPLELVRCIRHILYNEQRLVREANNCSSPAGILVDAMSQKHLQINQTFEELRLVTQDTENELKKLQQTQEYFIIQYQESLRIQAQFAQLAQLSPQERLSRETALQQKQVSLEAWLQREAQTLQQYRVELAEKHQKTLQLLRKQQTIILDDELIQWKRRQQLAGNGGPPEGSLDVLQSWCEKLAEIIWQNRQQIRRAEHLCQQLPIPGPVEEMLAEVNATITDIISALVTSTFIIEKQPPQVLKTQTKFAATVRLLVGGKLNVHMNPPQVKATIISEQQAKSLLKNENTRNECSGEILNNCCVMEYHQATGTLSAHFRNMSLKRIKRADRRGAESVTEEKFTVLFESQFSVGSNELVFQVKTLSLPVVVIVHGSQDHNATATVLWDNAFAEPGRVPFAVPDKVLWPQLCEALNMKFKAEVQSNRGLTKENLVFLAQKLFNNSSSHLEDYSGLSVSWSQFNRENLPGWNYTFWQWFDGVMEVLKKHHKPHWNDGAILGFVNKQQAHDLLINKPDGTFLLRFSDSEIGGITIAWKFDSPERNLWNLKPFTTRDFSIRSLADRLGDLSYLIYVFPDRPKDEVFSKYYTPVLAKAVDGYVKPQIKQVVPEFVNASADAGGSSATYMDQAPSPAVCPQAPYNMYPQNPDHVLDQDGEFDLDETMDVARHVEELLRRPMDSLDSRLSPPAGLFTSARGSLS
How it was run: (§2)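 After 24 h exposure, about 1×10^6 K562 cells were PBS-washed and fixed/permeabilised for 20 min at 4 °C. They were then stained for 30 min at 4 °C with PE-conjugated anti-pSTAT5 monoclonal antibody, with an isotype antibody as control. Median fluorescence was read by flow cytometry and compared with untreated cells stained for pSTAT5.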

K562 [7] = experiment: Cell cycle arrest in human K562 cells assessed as accumulation at S-phase at 5 uM for 24 hrs by propidium iodide staining based flow cytometry (reference value: 47.84%); format: functional; how it was run: as §1
[8] = target: T1, Signal transducer and activator of transcription 5A (Homo sapiens); experiment: Inhibition of STAT5 phosphorylation in human K562 cells at 5 uM after 24 hrs by flow cytometry (reference value: 315.56); format: cell-based; how it was run: as §2
K562 [9] = experiment: Cell cycle arrest in human K562 cells assessed as accumulation at G2M-phase at 5 uM for 24 hrs by propidium iodide staining based flow cytometry (reference value: 12.89%); format: functional; how it was run: as §1
Tubulin = Tubulin (Bos taurus, UniProt Q6B856+Q862L2+Q862F3); experiment: Inhibition of bovine brain tubulin polymerization by spectrophotometry
How it was run: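 Bovine brain tubulin (10 µM) was pre-incubated with varying compound concentrations in glutamate buffer at 30 °C, then cooled to 0 °C. GTP was added ([…] final) and the mixture warmed to 30 °C. Assembly was followed by turbidity at 350 nm.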

K562 [10] = experiment: Cell cycle arrest in human K562 cells assessed as accumulation at G1 phase at 5 uM for 24 hrs by propidium iodide staining based flow cytometry (reference value: 39.27%); format: functional; how it was run: as §1
[11] = target: T1, Signal transducer and activator of transcription 5A (Homo sapiens); experiment: Inhibition of STAT5 phosphorylation in human K562 cells at 3 uM after 24 hrs by flow cytometry (reference value: 315.56); format: cell-based; how it was run: as §2
K562 [12] = experiment: Cell cycle arrest in human K562 cells assessed as accumulation at S-phase at 3 uM for 24 hrs by propidium iodide staining based flow cytometry (reference value: 47.84%); format: functional
How it was run: (§3)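 K562 cells in RPMI 1640 with 10% FCS, penicillin/streptomycin and L-glutamine, 5% CO2, 37 °C; exposed 24 h. Cells washed in ice-cold PBS, resuspended at 1×10^6/mL in hypotonic solution of propidium iodide 50 µg/mL in 0.1% sodium citrate plus 0.03% nonidet P-40 for 30 min. DNA content read as single-parameter flow cytometry histograms; phase distribution modelled.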

K562 [13] = experiment: Cell cycle arrest in human K562 cells assessed as accumulation at G2M-phase at 3 uM for 24 hrs by propidium iodide staining based flow cytometry (reference value: 12.89%); format: functional; how it was run: as §3
K562 [14] = experiment: Cell cycle arrest in human K562 cells assessed as accumulation at G1 phase at 3 uM for 24 hrs by propidium iodide staining based flow cytometry (reference value: 39.27%); format: functional; how it was run: as §3
Bos taurus = species on record: Bos taurus; experiment: Inhibition of [3H]colchicine binding to bovine tubulin at 5 uM by DEAE-cellulose filter method
How it was run: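 Reaction mixtures contained 1 µM tubulin, 5 µM [3H]colchicine and 5 µM test compound. Result is given as % inhibition of colchicine binding ± SD.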

K562 [15] = experiment: Cell cycle arrest in human K562 cells assessed as accumulation at S-phase at 2 uM for 24 hrs by propidium iodide staining based flow cytometry (reference value: 47.84%); format: functional; how it was run: as §1
[16] = target: T1, Signal transducer and activator of transcription 5A (Homo sapiens); experiment: Inhibition of STAT5 phosphorylation in human K562 cells at 2 uM after 24 hrs by flow cytometry relative to control; format: cell-based
How it was run: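 K562 cells were exposed for 24 h. About 1×10^6 cells were fixed and permeabilized for 20 min at 4 °C, then stained for 30 min at 4 °C with PE-conjugated anti-pSTAT5 monoclonal antibody; an isotype IgG1 antibody served as the background control. Median fluorescence was read by flow cytometry and compared with untreated cells stained for pSTAT5.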

K562 [17] = experiment: Cell cycle arrest in human K562 cells assessed as accumulation at G2M-phase at 2 uM for 24 hrs by propidium iodide staining based flow cytometry (reference value: 12.89%); format: functional; how it was run: as §1
[18] = target: T1, Signal transducer and activator of transcription 5A (Homo sapiens); experiment: Inhibition of STAT5 phosphorylation in human K562 cells at 2 uM after 24 hrs by flow cytometry (reference value: 315.56); format: cell-based; how it was run: as §2
K562 [19] = experiment: Cell cycle arrest in human K562 cells assessed as accumulation at G1 phase at 2 uM for 24 hrs by propidium iodide staining based flow cytometry (reference value: 39.27%); format: functional; how it was run: as §1

Question: With COc1cc(C(=O)c2cc3cc(NC(=O)CI)cc(OC)c3o2)cc(OC)c1OC as the compound, how does the Activity (K562 [1]) read?
Answer: 34.66%

Question: What about the AC50 (K562 [2]) of the same compound?
Answer: 2200 nM

Question: What about the IC50 (K562 [3]) of the same compound?
Answer: 400 nM

Question: What about the Activity (K562 [4]) of the same compound?
Answer: 57.32%

Question: And the Activity (K562 [5])?
Answer: 8.02%

Question: What about the Flu intensity [6] of the same compound?
Answer: 316

Question: For COc1ccc2oc(C(=O)c3cc(OC)c(OC)c(OC)c3)c(NC(=O)CI)c2c1, which AC50 (K562 [2]) is on record?
Answer: 7800 nM

Question: What about the IC50 (K562 [3]) of the same compound?
Answer: 3200 nM

Question: What does the source list for O=C(CI)Nc1c(C(=O)c2ccccc2)oc2ccccc12?
Answer: Activity (K562 [7]): 20.28%; AC50 (K562 [2]): 5900 nM; Flu intensity [8]: 103; Activity (K562 [9]): 11.4%; IC50 (Tubulin): > 20000 nM; Activity (K562 [10]): 68.32%; IC50 (K562 [3]): 1000 nM

Question: What does the source list for COc1ccc(C(=O)c2oc3ccccc3c2NC(=O)CI)cc1?
Answer: AC50 (K562 [2]): 6800 nM; IC50 (K562 [3]): 2900 nM

Question: What does the source list for COc1cc(C(=O)c2cc3ccc(NC(=O)CI)cc3o2)cc(OC)c1OC?
Answer: AC50 (K562 [2]): 2900 nM; Flu intensity [11]: 289; IC50 (K562 [3]): 600 nM; Activity (K562 [12]): 51.3%; Activity (K562 [13]): 11.1%; Activity (K562 [14]): 37.06%

Question: How did the AC50 (K562 [2]) turn out when COc1ccc2c(NC(=O)CI)c(C(=O)c3cc(OC)c(OC)c(OC)c3)oc2c1 was run?
Answer: 450 nM

Question: And the inhibition (Bos taurus)?
Answer: 54%

Question: And the IC50 (Tubulin)?
Answer: 1800 nM

Question: And the IC50 (K562 [3])?
Answer: 120 nM

Question: For Cc1ccc(NC(=O)c2ccc(CN3CCN(C)CC3)cc2)cc1Nc1nccc(-c2cccnc2)n1 [IMATINIB], which AC50 (K562 [2]) is on record?
Answer: 680 nM

Question: COc1cc(C(=O)c2cc3cc(NC(=O)CI)ccc3o2)cc(OC)c1OC was tested. Which AC50 (K562 [2]) did it give?
Answer: 2900 nM

Question: What about the Activity (K562 [15]) of the same compound?
Answer: 53.52%

Question: And the inhibition [16]?
Answer: 19%

Question: What about the Activity (K562 [17]) of the same compound?
Answer: 7%

Question: What about the Flu intensity [18] of the same compound?
Answer: 255

Question: And the IC50 (K562 [3])?
Answer: 600 nM

Question: And the Activity (K562 [19])?
Answer: 39.48%

Question: With COc1cc(C(=O)c2oc3ccccc3c2NC(=O)CI)cc(OC)c1OC as the compound, how does the AC50 (K562 [2]) read?
Answer: 6500 nM

Question: And the Flu intensity [11]?
Answer: 98.3

Question: What about the IC50 (Tubulin) of the same compound?
Answer: > 20000 nM

Question: And the IC50 (K562 [3])?
Answer: 900 nM

Question: What about the Activity (K562 [12]) of the same compound?
Answer: 20.98%

Question: What about the Activity (K562 [13]) of the same compound?
Answer: 3.65%

Question: And the Activity (K562 [14])?
Answer: 75.37%

Question: Which results are given for COc1cc(C(=O)c2oc3c(OC)cccc3c2NC(=O)CI)cc(OC)c1OC?
Answer: AC50 (K562 [2]): 24000 nM; IC50 (K562 [3]): 14000 nM

Question: For COc1cc(C(=O)c2cc3cc(NC(=O)CI)cc(OC)c3s2)cc(OC)c1OC, which AC50 (K562 [2]) is on record?
Answer: 3700 nM

Question: What about the Activity (K562 [15]) of the same compound?
Answer: 33.7%

Question: What about the Activity (K562 [17]) of the same compound?
Answer: 45.36%

Question: And the Flu intensity [18]?
Answer: 201

Question: What about the IC50 (K562 [3]) of the same compound?
Answer: 780 nM

Question: And the Activity (K562 [19])?
Answer: 19.94%

Question: With COc1cc(C(=O)c2sc3cc(C)ccc3c2NC(=O)CI)cc(OC)c1OC as the compound, how does the AC50 (K562 [2]) read?
Answer: 4700 nM

Question: What about the Flu intensity [11] of the same compound?
Answer: 200

Question: What about the IC50 (K562 [3]) of the same compound?
Answer: 1000 nM

Question: What about the Activity (K562 [12]) of the same compound?
Answer: 27.66%

Question: What about the Activity (K562 [13]) of the same compound?
Answer: 30.87%

Question: And the Activity (K562 [14])?
Answer: 41.47%
